The assay concerns the target Integrin alpha-IIb/beta-3 (Homo sapiens, UniProt P08514+P05106). The assay is described as follows: Concentration required to inhibit adenosine diphosphate (ADP) induced aggregation of human platelets by 50% in vitro. The method, boiled down: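 PRP obtained by centrifugation and adjusted to […]. PRP stirred at 1000 rpm and prewarmed 2 min at 37 °C with compound. Submaximal ADP added; light-transmittance aggregometry.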

Usually IC50 stands for the midpoint of a concentration-inhibition curve.

Peptide text beside a SMILES is read from it.

Sequence of Integrin alpha-IIb/beta-3 (P05106 27-788 limits assumed): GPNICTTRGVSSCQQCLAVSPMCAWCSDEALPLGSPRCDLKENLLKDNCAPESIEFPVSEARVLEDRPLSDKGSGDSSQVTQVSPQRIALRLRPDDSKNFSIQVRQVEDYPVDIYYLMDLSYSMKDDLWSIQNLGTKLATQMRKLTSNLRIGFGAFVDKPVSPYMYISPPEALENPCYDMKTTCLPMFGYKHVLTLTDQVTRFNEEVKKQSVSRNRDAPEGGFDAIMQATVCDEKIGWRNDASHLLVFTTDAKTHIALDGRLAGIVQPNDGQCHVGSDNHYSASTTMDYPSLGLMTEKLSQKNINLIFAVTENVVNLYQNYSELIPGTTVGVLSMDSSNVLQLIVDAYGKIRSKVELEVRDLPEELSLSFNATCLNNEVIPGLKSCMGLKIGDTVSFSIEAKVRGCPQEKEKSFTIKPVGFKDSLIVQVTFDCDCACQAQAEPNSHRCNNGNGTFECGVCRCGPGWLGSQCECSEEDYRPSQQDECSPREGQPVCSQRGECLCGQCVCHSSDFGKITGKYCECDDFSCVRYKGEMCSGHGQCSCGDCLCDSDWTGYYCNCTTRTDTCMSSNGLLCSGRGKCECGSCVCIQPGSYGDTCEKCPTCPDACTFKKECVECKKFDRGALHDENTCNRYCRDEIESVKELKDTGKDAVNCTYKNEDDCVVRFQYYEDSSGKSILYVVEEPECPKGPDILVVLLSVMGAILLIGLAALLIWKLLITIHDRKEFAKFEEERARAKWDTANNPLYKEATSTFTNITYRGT
Sequence of Integrin alpha-IIb/beta-3 (P08514 32-887 limits assumed): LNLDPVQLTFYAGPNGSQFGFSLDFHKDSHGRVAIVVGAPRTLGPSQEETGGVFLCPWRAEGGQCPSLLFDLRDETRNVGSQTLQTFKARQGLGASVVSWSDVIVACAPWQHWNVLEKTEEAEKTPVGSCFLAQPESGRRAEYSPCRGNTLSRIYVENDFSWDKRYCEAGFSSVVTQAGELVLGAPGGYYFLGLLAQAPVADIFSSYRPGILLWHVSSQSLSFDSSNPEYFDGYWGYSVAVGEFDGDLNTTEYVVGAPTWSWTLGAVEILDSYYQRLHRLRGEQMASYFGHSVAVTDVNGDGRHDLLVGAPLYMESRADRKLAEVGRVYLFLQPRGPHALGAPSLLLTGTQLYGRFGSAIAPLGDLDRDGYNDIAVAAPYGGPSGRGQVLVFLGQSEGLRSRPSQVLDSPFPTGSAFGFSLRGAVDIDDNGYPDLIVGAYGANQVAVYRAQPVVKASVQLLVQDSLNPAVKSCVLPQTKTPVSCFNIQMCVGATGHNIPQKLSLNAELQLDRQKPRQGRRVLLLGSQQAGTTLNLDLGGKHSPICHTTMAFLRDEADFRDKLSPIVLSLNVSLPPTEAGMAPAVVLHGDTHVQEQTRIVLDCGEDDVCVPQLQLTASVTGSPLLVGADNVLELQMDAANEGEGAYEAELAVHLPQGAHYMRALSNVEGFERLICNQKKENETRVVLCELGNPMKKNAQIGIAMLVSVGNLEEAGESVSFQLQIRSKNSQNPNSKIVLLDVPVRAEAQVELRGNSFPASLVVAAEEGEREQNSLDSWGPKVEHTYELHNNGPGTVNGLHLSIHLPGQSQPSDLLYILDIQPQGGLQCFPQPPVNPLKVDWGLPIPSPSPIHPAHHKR
Sequence of Integrin alpha-IIb/beta-3 (P08514 891-1039 limits assumed): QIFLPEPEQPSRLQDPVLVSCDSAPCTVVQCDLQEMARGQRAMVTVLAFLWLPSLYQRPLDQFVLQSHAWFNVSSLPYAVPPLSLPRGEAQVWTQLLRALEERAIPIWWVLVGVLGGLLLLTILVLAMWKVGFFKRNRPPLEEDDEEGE

On to `NCCc1ccc(C(=O)NCC(=O)N2CCN(CC(=O)O)C(=O)[C@@H]2CCC(=O)O)cc1` [3-((S)-1-{2-[4-(2-Amino-ethyl)-benzoylamino]-acetyl}-4-carboxymethyl-3-oxo-piperazin-2-yl)-propionic acid], for which 110 nM corresponded to half-maximal inhibition (IC50).
As for `COC(=O)C[C@@H]1C(=O)N(CC(=O)O)CCN1C(=O)CNC(=O)c1ccc(C(=N)N)cc1` [{(R)-4-[2-(4-Carbamimidoyl-benzoylamino)-acetyl]-3-methoxycarbonylmethyl-2-oxo-piperazin-1-yl}-acetic acid], the figure is 580 nM; as for `N=C(N)NCc1ccc(C(=O)NCC(=O)N2CCN(CC(=O)O)C(=O)[C@@H]2CC(=O)O)cc1` [{(S)-4-Carboxymethyl-1-[2-(4-guanidinomethyl-benzoylamino)-acetyl]-3-oxo-piperazin-2-yl}-acetic acid], 560 nM; as for `N=C(N)c1ccc(C(=O)NCC(=O)N2CCN(CC(=O)O)C(=O)C2)cc1` [{4-[2-(4-Carbamimidoyl-benzoylamino)-acetyl]-2-oxo-piperazin-1-yl}-acetic acid], 94 nM.
Under `NCCCc1ccc(C(=O)NCC(=O)N2CCN(CC(=O)O)C(=O)[C@@H]2CC(=O)O)cc1` [((S)-1-{2-[4-(3-Amino-propyl)-benzoylamino]-acetyl}-4-carboxymethyl-3-oxo-piperazin-2-yl)-acetic acid] stands 1030 nM; under `N=C(N)c1ccc(CC(=O)NCC(=O)N2CCN(CC(=O)O)C(=O)[C@@H]2CC(=O)O)cc1` [((S)-1-{2-[2-(4-Carbamimidoyl-phenyl)-acetylamino]-acetyl}-4-carboxymethyl-3-oxo-piperazin-2-yl)-acetic acid], 1200 nM; under `C[C@@H](C(=O)O)N1CCN(C(=O)CNC(=O)c2ccc(C(=N)N)cc2)[C@@H](CC(=O)O)C1=O` [(S)-2-{(S)-4-[2-(4-Carbamimidoyl-benzoylamino)-acetyl]-3-carboxymethyl-2-oxo-piperazin-1-yl}-propionic acid], 1500 nM.
As for `N=C(N)N1CCC(C(=O)NCC(=O)N2CCN(CC(=O)O)C(=O)[C@@H]2CC(=O)O)CC1` [((S)-1-{2-[(1-Carbamimidoyl-piperidine-4-carbonyl)-amino]-acetyl}-4-carboxymethyl-3-oxo-piperazin-2-yl)-acetic acid], the figure is 800 nM; as for `NC(N)=NCCC[C@H](N)C(=O)NCC(=O)N[C@@H](CC(=O)O)C(=O)N[C@@H](Cc1ccccc1)C(=O)O` [(R)-3-[2-((S)-2-Amino-5-guanidino-pentanoylamino)-acetylamino]-N-((S)-1-carboxy-2-phenyl-ethyl)-succinamic acid] (H-RGDF-OH), 48000 nM; as for `N=C(N)NCC1CCC(C(=O)NCC(=O)N2CCN(CC(=O)O)C(=O)[C@@H]2CC(=O)O)CC1` (stereo partly drawn) [((S)-4-Carboxymethyl-1-{2-[(4-guanidinomethyl-cyclohexanecarbonyl)-amino]-acetyl}-3-oxo-piperazin-2-yl)-acetic acid], 1100 nM.
On to `NCCc1ccc(C(=O)NCC(=O)N2CCN(CC(=O)O)C(=O)[C@@H]2CC(=O)O)cc1` [((S)-1-{2-[4-(2-Amino-ethyl)-benzoylamino]-acetyl}-4-carboxymethyl-3-oxo-piperazin-2-yl)-acetic acid], for which the IC50 was found to be 130 nM.
As for `NCCc1ccc(C(=O)NCC(=O)N2CCN(CC(=O)O)C(=O)C2)cc1` [(4-{2-[4-(2-Amino-ethyl)-benzoylamino]-acetyl}-2-oxo-piperazin-1-yl)-acetic acid], the figure is 150 nM; as for `NC(N)=Nc1ccc(C(=O)NCC(=O)N2CCN(CC(=O)O)C(=O)[C@@H]2CC(=O)O)cc1` [{(S)-4-Carboxymethyl-1-[2-(4-guanidino-benzoylamino)-acetyl]-3-oxo-piperazin-2-yl}-acetic acid], 350 nM.
The compound `N=C(N)c1cccc(C(=O)NCC(=O)N2CCN(CC(=O)O)C(=O)[C@@H]2CC(=O)O)c1` [{(S)-1-[2-(3-Carbamimidoyl-benzoylamino)-acetyl]-4-carboxymethyl-3-oxo-piperazin-2-yl}-acetic acid] registered an IC50 of 13000 nM.
Consider `N=C(N)c1ccc(C(=O)NCC(=O)N2CCN([C@@H](Cc3ccccc3)C(=O)O)C(=O)[C@@H]2CC(=O)O)cc1` [(S)-2-{(S)-4-[2-(4-Carbamimidoyl-benzoylamino)-acetyl]-3-carboxymethyl-2-oxo-piperazin-1-yl}-3-phenyl-propionic acid], for which 4100 nM corresponded to half-maximal inhibition (IC50).
The compound `COC(=O)CC[C@H]1C(=O)N(CC(=O)O)CCN1C(=O)CNC(=O)c1ccc(CCN)cc1` [3-((S)-1-{2-[4-(2-Amino-ethyl)-benzoylamino]-acetyl}-4-carboxymethyl-3-oxo-piperazin-2-yl)-propionic acid methyl ester] yielded an IC50 of 120 nM.
Compound `N=C(N)c1ccc(C(=O)NCC(=O)N2CCN(CC(=O)O)C(=O)[C@@H]2CC(N)=O)cc1` [{(S)-4-[2-(4-Carbamimidoyl-benzoylamino)-acetyl]-3-carbamoylmethyl-2-oxo-piperazin-1-yl}-acetic acid] displayed an IC50 of 740 nM.
As for `N=C(N)c1ccc(C(=O)NCC(=O)N2CCN(CCC(=O)O)C(=O)[C@@H]2CC(=O)O)cc1` [3-{(S)-4-[2-(4-Carbamimidoyl-benzoylamino)-acetyl]-3-carboxymethyl-2-oxo-piperazin-1-yl}-propionic acid], the figure is 30000 nM.
As for `N=C(N)c1ccc(C(=O)NCC(=O)N2CCN(CC(=O)O)C(=O)[C@@H]2Cc2ccccc2)cc1` [{(S)-3-Benzyl-4-[2-(4-carbamimidoyl-benzoylamino)-acetyl]-2-oxo-piperazin-1-yl}-acetic acid], the figure is 110 nM; as for `COC(=O)CC[C@H]1C(=O)N(CC(=O)O)CCN1C(=O)CNC(=O)c1ccc(C(=N)N)cc1` [3-{(S)-1-[2-(4-Carbamimidoyl-benzoylamino)-acetyl]-4-carboxymethyl-3-oxo-piperazin-2-yl}-propionic acid methyl ester], 90 nM; as for `N=C(N)c1ccc(C(=O)NCC(=O)N2CCN(CC(=O)O)C(=O)[C@@H]2CCC(=O)O)cc1` [3-{(S)-1-[2-(4-Carbamimidoyl-benzoylamino)-acetyl]-4-carboxymethyl-3-oxo-piperazin-2-yl}-propionic acid], 52 nM.
Under `CN(C)C(N)=Nc1ccc(C(=O)NCC(=O)N2CCN(CC(=O)O)C(=O)[C@@H]2CC(=O)O)cc1` [((S)-4-Carboxymethyl-1-{2-[4-(N',N'-dimethyl-guanidino)-benzoylamino]-acetyl}-3-oxo-piperazin-2-yl)-acetic acid] stands 11000 nM; under `CN(C)CCc1ccc(C(=O)NCC(=O)N2CCN(CC(=O)O)C(=O)[C@@H]2CCC(=O)O)cc1` [3-((S)-4-Carboxymethyl-1-{2-[4-(2-dimethylamino-ethyl)-benzoylamino]-acetyl}-3-oxo-piperazin-2-yl)-propionic acid], 2500 nM.
`COC(=O)C[C@H]1C(=O)N(CC(=O)O)CCN1C(=O)CNC(=O)c1ccc(CCN)cc1` [((S)-4-{2-[4-(2-Amino-ethyl)-benzoylamino]-acetyl}-3-methoxycarbonylmethyl-2-oxo-piperazin-1-yl)-acetic acid] came in with an IC50 of 78 nM.
Under `N=C(N)c1ccc(C(=O)NCC(=O)N2CCN(CC(N)=O)C(=O)[C@@H]2CC(=O)O)cc1` [{(S)-1-[2-(4-Carbamimidoyl-benzoylamino)-acetyl]-4-carbamoylmethyl-3-oxo-piperazin-2-yl}-acetic acid] stands 30000 nM; under `COC(=O)CC[C@H]1C(=O)N(CC(=O)O)CCN1C(=O)CNC(=O)c1ccc(CCN(C)C)cc1` [3-((S)-4-Carboxymethyl-1-{2-[4-(2-dimethylamino-ethyl)-benzoylamino]-acetyl}-3-oxo-piperazin-2-yl)-propionic acid methyl ester], 2300 nM; under `N=C(N)NCCCCC(=O)NCC(=O)N1CCN(CC(=O)O)C(=O)[C@@H]1CC(=O)O` [{(S)-4-Carboxymethyl-1-[2-(5-guanidino-pentanoylamino)-acetyl]-3-oxo-piperazin-2-yl}-acetic acid], 3600 nM.
The compound `COC(=O)CN1CCN(C(=O)CNC(=O)c2ccc(C(=N)N)cc2)[C@@H](CC(=O)O)C1=O` [{(S)-1-[2-(4-Carbamimidoyl-benzoylamino)-acetyl]-4-methoxycarbonylmethyl-3-oxo-piperazin-2-yl}-acetic acid] yielded an IC50 of 2600 nM.
Consider `N=C(N)c1ccc(C(=O)NCC(=O)N2CCN(CC(=O)O)C(=O)[C@@H]2CC(=O)O)cc1`, for which half-maximal inhibition (IC50) was put at 110 nM.
